Assay results published in ChEMBL document CHEMBL1255409, “In vitro activity of ceftaroline against 623 diverse strains of anaerobic bacteria” (2010).
Values after ≈ are worked out from the molar mass of the structure shown.

Columns and labels:
Format in all cases: functional
Prevotella bivia = assay: Antimicrobial activity against Prevotella bivia under anaerobic conditions after 44 hrs by CLSI-M11-47 protocol based agar dilution method
Procedure, shortened: (§1)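 Clinical isolates were stored at −70°C in 20% skim milk and identified phenotypically or by partial 16S rRNA sequencing. Each strain was subcultured twice from frozen stock. Cell paste from 48-h cultures was suspended in brucella broth to a 0.5 McFarland standard. About 10^5 CFU per spot were applied by Steers replicator to agar dilution plates prepared on the day of testing. Plates were incubated 44 h at 37°C in an anaerobic chamber. MIC was taken as the lowest concentration giving complete inhibition or marked reduction of growth versus the drug-free control.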

Clostridium bolteae = assay: Antimicrobial activity against Clostridium bolteae under anaerobic conditions after 44 hrs by CLSI-M11-47 protocol based agar dilution method; settings: Enterocloster bolteae
Procedure, shortened: (§2)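 Reference agar dilution per CLSI M11-A7 with plates made on test day. Clinical isolates were stored at −70°C in 20% skim milk, subcultured twice, and 48-h cell paste was suspended in brucella broth to 0.5 McFarland. About 10^5 CFU/spot was applied with a Steers replicator. Plates were incubated 44 h at 37°C anaerobically. MIC was the lowest concentration giving complete inhibition or marked growth reduction versus the drug-free control.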

Eubacterium contortum = assay: Antimicrobial activity against Eubacterium contortum under anaerobic conditions after 44 hrs by CLSI-M11-47 protocol based agar dilution method; settings: Faecalicatena contorta; procedure, shortened: as §2
Phocaeicola vulgatus = assay: Antimicrobial activity against Bacteroides vulgatus under anaerobic conditions after 44 hrs by CLSI-M11-47 protocol based agar dilution method; procedure, shortened: as §2
Eubacterium saburreum = assay: Antimicrobial activity against Eubacterium saburreum under anaerobic conditions after 44 hrs by CLSI-M11-47 protocol based agar dilution method; settings: Lachnoanaerobaculum saburreum; procedure, shortened: as §2
[1] = test system: Peptostreptococcus stomatis; assay: Antimicrobial activity against Peptostreptococcus stomatis under anaerobic conditions after 44 hrs by CLSI-M11-47 protocol based agar dilution method; procedure, shortened: as §1
Eubacterium cylindroides = assay: Antimicrobial activity against Eubacterium cylindroides under anaerobic conditions after 44 hrs by CLSI-M11-47 protocol based agar dilution method; settings: Faecalitalea cylindroides; procedure, shortened: as §2
Bacteroides ovatus = assay: Antimicrobial activity against Bacteroides ovatus under anaerobic conditions after 44 hrs by CLSI-M11-47 protocol based agar dilution method; procedure, shortened: as §2
Clostridium glycolicum = assay: Antimicrobial activity against Clostridium glycolicum under anaerobic conditions after 44 hrs by CLSI-M11-47 protocol based agar dilution method; settings: Terrisporobacter glycolicus; procedure, shortened: as §2
Prevotella bergensis = assay: Antimicrobial activity against Prevotella bergensis under anaerobic conditions after 44 hrs by CLSI-M11-47 protocol based agar dilution method; settings: Hallella bergensis; procedure, shortened: as §1
Peptoniphilus lacrimalis = assay: Antimicrobial activity against Peptoniphilus lacrimalis under anaerobic conditions after 44 hrs by CLSI-M11-47 protocol based agar dilution method; procedure, shortened: as §1
Schaalia odontolytica = assay: Antimicrobial activity against Actinomyces odontolyticus under anaerobic conditions after 44 hrs by CLSI-M11-47 protocol based agar dilution method; procedure, shortened: as §2
Anaerococcus murdochii = assay: Antimicrobial activity against Anaerococcus murdochii under anaerobic conditions after 44 hrs by CLSI-M11-47 protocol based agar dilution method; procedure, shortened: as §2
Collinsella aerofaciens = assay: Antimicrobial activity against Colinsella aerofaciens under anaerobic conditions after 44 hrs by CLSI-M11-47 protocol based agar dilution method; procedure, shortened: as §2
Fusobacterium varium = assay: Antimicrobial activity against Fusobacterium varium under anaerobic conditions after 44 hrs by CLSI-M11-47 protocol based agar dilution method; procedure, shortened: as §1
[2] = test system: Paeniclostridium sordellii; assay: Antimicrobial activity against Clostridium sordellii under anaerobic conditions after 44 hrs by CLSI-M11-47 protocol based agar dilution method; settings: Paraclostridium sordellii; procedure, shortened: as §2
Schaalia meyeri = assay: Antimicrobial activity against Actinomyces meyeri under anaerobic conditions after 44 hrs by CLSI-M11-47 protocol based agar dilution method; procedure, shortened: as §2
Clostridium aldenense = assay: Antimicrobial activity against Clostridium aldenense under anaerobic conditions after 44 hrs by CLSI-M11-47 protocol based agar dilution method; settings: Enterocloster aldenensis; procedure, shortened: as §2
Clostridium perfringens = assay: Antimicrobial activity against Clostridium perfringens under anaerobic conditions after 44 hrs by CLSI-M11-47 protocol based agar dilution method
Peptoniphilus harei = assay: Antimicrobial activity against Peptoniphilus harei under anaerobic conditions after 44 hrs by CLSI-M11-47 protocol based agar dilution method; procedure, shortened: as §1
Prevotella nanceiensis = assay: Antimicrobial activity against Prevotella nanceiensis under anaerobic conditions after 44 hrs by CLSI-M11-47 protocol based agar dilution method; settings: Hoylesella nanceiensis; procedure, shortened: as §1
Clostridium cadaveris = assay: Antimicrobial activity against Clostridium cadaveris under anaerobic conditions after 44 hrs by CLSI-M11-47 protocol based agar dilution method; procedure, shortened: as §2
Fusobacterium nucleatum = assay: Antimicrobial activity against Fusobacterium nucleatum under anaerobic conditions after 44 hrs by CLSI-M11-47 protocol based agar dilution method; procedure, shortened: as §1
Atopobium parvulum = assay: Antimicrobial activity against Atopobium parvulum under anaerobic conditions after 44 hrs by CLSI-M11-47 protocol based agar dilution method; settings: Lancefieldella parvula; procedure, shortened: as §2
[3] = test system: Clostridium celerecrescens; assay: Antimicrobial activity against Clostridium celerecrescens under anaerobic conditions after 44 hrs by CLSI-M11-47 protocol based agar dilution method; settings: Lacrimispora celerecrescens; procedure, shortened: as §2
Clostridium hylemonae = assay: Antimicrobial activity against Clostridium hylemonae under anaerobic conditions after 44 hrs by CLSI-M11-47 protocol based agar dilution method; procedure, shortened: as §2
Clostridium tertium = assay: Antimicrobial activity against Clostridium tertium under anaerobic conditions after 44 hrs by CLSI-M11-47 protocol based agar dilution method; procedure, shortened: as §2
Clostridium symbiosum = assay: Antimicrobial activity against Clostridium symbiosum under anaerobic conditions after 44 hrs by CLSI-M11-47 protocol based agar dilution method; procedure, shortened: as §2
Bacteroides caccae = assay: Antimicrobial activity against Bacteroides caccae under anaerobic conditions after 44 hrs by CLSI-M11-47 protocol based agar dilution method; procedure, shortened: as §2
Prevotella buccae = assay: Antimicrobial activity against Prevotella buccae under anaerobic conditions after 44 hrs by CLSI-M11-47 protocol based agar dilution method; settings: Segatella buccae; procedure, shortened: as §1
Clostridioides difficile = assay: Antimicrobial activity against Clostridium difficile under anaerobic conditions after 44 hrs by CLSI-M11-47 protocol based agar dilution method; procedure, shortened: as §2
[4] = test system: Paraclostridium bifermentans; assay: Antimicrobial activity against Clostridium bifermentans under anaerobic conditions after 44 hrs by CLSI-M11-47 protocol based agar dilution method; procedure, shortened: as §2

Q: `CCO/N=C(\C(=O)N[C@@H]1C(=O)N2C(C(=O)[O-])=C(Sc3nc(-c4cc[n+](C)cc4)cs3)CS[C@H]12)c1nsc(NP(=O)(O)O)n1` [CEFTAROLINE FOSAMIL] was tested. Which MIC50 (Prevotella bivia) did it give?
A: 2 µg/mL (≈ 2.92 µM)

Q: What about the MIC90 (Prevotella bivia) of the same compound?
A: 64 µg/mL (≈ 93.5 µM)

Q: What about the MIC50 (Clostridium bolteae) of the same compound?
A: 1 µg/mL (≈ 1.46 µM)

Q: And the MIC90 (Clostridium bolteae)?
A: 2 µg/mL (≈ 2.92 µM)

Q: What about the MIC50 (Eubacterium contortum) of the same compound?
A: 0.125 µg/mL (≈ 0.183 µM)

Q: What about the MIC90 (Eubacterium contortum) of the same compound?
A: 0.25 µg/mL (≈ 0.365 µM)

Q: What about the MIC50 (Phocaeicola vulgatus) of the same compound?
A: 64 µg/mL (≈ 93.5 µM)

Q: And the MIC90 (Phocaeicola vulgatus)?
A: > 64 µg/mL

Q: And the MIC50 (Eubacterium saburreum)?
A: 0.125 µg/mL (≈ 0.183 µM)

Q: And the MIC90 (Eubacterium saburreum)?
A: 0.25 µg/mL (≈ 0.365 µM)

Q: And the MIC50 [1]?
A: 0.5 µg/mL (≈ 0.73 µM)

Q: And the MIC90 [1]?
A: 4 µg/mL (≈ 5.84 µM)

Q: What about the MIC50 (Eubacterium cylindroides) of the same compound?
A: 0.125 µg/mL (≈ 0.183 µM)

Q: What about the MIC90 (Eubacterium cylindroides) of the same compound?
A: 0.25 µg/mL (≈ 0.365 µM)

Q: And the MIC50 (Bacteroides ovatus)?
A: 64 µg/mL (≈ 93.5 µM)

Q: And the MIC90 (Bacteroides ovatus)?
A: > 64 µg/mL

Q: And the MIC50 (Clostridium glycolicum)?
A: 0.5 µg/mL (≈ 0.73 µM)

Q: What about the MIC90 (Clostridium glycolicum) of the same compound?
A: 16 µg/mL (≈ 23.4 µM)

Q: What about the MIC50 (Prevotella bergensis) of the same compound?
A: 2 µg/mL (≈ 2.92 µM)

Q: What about the MIC90 (Prevotella bergensis) of the same compound?
A: 32 µg/mL (≈ 46.7 µM)

Q: And the MIC50 (Peptoniphilus lacrimalis)?
A: 0.06 µg/mL (≈ 0.0876 µM)

Q: What about the MIC90 (Peptoniphilus lacrimalis) of the same compound?
A: 1 µg/mL (≈ 1.46 µM)

Q: What about the MIC50 (Schaalia odontolytica) of the same compound?
A: 0.015 µg/mL (≈ 0.0219 µM)

Q: And the MIC90 (Schaalia odontolytica)?
A: 0.25 µg/mL (≈ 0.365 µM)

Q: And the MIC50 (Anaerococcus murdochii)?
A: 0.06 µg/mL (≈ 0.0876 µM)

Q: What about the MIC90 (Anaerococcus murdochii) of the same compound?
A: 1 µg/mL (≈ 1.46 µM)

Q: What about the MIC50 (Collinsella aerofaciens) of the same compound?
A: 0.125 µg/mL (≈ 0.183 µM)

Q: And the MIC90 (Collinsella aerofaciens)?
A: 0.25 µg/mL (≈ 0.365 µM)

Q: What about the MIC50 (Fusobacterium varium) of the same compound?
A: 0.25 µg/mL (≈ 0.365 µM)

Q: What about the MIC90 (Fusobacterium varium) of the same compound?
A: 0.5 µg/mL (≈ 0.73 µM)

Q: What about the MIC50 [2] of the same compound?
A: 0.5 µg/mL (≈ 0.73 µM)

Q: And the MIC90 [2]?
A: 16 µg/mL (≈ 23.4 µM)

Q: And the MIC50 (Schaalia meyeri)?
A: 0.015 µg/mL (≈ 0.0219 µM)

Q: And the MIC90 (Schaalia meyeri)?
A: 0.25 µg/mL (≈ 0.365 µM)

Q: And the MIC50 (Clostridium aldenense)?
A: 1 µg/mL (≈ 1.46 µM)

Q: What about the MIC90 (Clostridium aldenense) of the same compound?
A: 2 µg/mL (≈ 2.92 µM)

Q: What about the MIC50 (Clostridium perfringens) of the same compound?
A: 0.125 µg/mL (≈ 0.183 µM)

Q: And the MIC90 (Clostridium perfringens)?
A: 0.25 µg/mL (≈ 0.365 µM)

Q: What about the MIC50 (Peptoniphilus harei) of the same compound?
A: 0.06 µg/mL (≈ 0.0876 µM)

Q: What about the MIC90 (Peptoniphilus harei) of the same compound?
A: 1 µg/mL (≈ 1.46 µM)

Q: What about the MIC50 (Prevotella nanceiensis) of the same compound?
A: 2 µg/mL (≈ 2.92 µM)

Q: What about the MIC90 (Prevotella nanceiensis) of the same compound?
A: 32 µg/mL (≈ 46.7 µM)

Q: What about the MIC50 (Clostridium cadaveris) of the same compound?
A: 0.5 µg/mL (≈ 0.73 µM)

Q: And the MIC90 (Clostridium cadaveris)?
A: 16 µg/mL (≈ 23.4 µM)

Q: What about the MIC50 (Fusobacterium nucleatum) of the same compound?
A: ≤ 0.08 µg/mL

Q: And the MIC90 (Fusobacterium nucleatum)?
A: 0.125 µg/mL (≈ 0.183 µM)

Q: What about the MIC50 (Atopobium parvulum) of the same compound?
A: 0.125 µg/mL (≈ 0.183 µM)

Q: What about the MIC90 (Atopobium parvulum) of the same compound?
A: 0.25 µg/mL (≈ 0.365 µM)

Q: And the MIC50 [3]?
A: 0.5 µg/mL (≈ 0.73 µM)

Q: What about the MIC90 [3] of the same compound?
A: 16 µg/mL (≈ 23.4 µM)

Q: What about the MIC50 (Clostridium hylemonae) of the same compound?
A: 0.5 µg/mL (≈ 0.73 µM)

Q: And the MIC90 (Clostridium hylemonae)?
A: 16 µg/mL (≈ 23.4 µM)

Q: What about the MIC50 (Clostridium tertium) of the same compound?
A: 0.5 µg/mL (≈ 0.73 µM)

Q: What about the MIC90 (Clostridium tertium) of the same compound?
A: 16 µg/mL (≈ 23.4 µM)

Q: What about the MIC50 (Clostridium symbiosum) of the same compound?
A: 0.5 µg/mL (≈ 0.73 µM)

Q: And the MIC90 (Clostridium symbiosum)?
A: 16 µg/mL (≈ 23.4 µM)

Q: What about the MIC50 (Bacteroides caccae) of the same compound?
A: 64 µg/mL (≈ 93.5 µM)

Q: And the MIC90 (Bacteroides caccae)?
A: > 64 µg/mL

Q: And the MIC50 (Prevotella buccae)?
A: 0.5 µg/mL (≈ 0.73 µM)

Q: What about the MIC90 (Prevotella buccae) of the same compound?
A: 64 µg/mL (≈ 93.5 µM)

Q: What about the MIC50 (Clostridioides difficile) of the same compound?
A: 0.5 µg/mL (≈ 0.73 µM)

Q: What about the MIC90 (Clostridioides difficile) of the same compound?
A: 16 µg/mL (≈ 23.4 µM)

Q: What about the MIC50 [4] of the same compound?
A: 0.5 µg/mL (≈ 0.73 µM)

Q: What about the MIC90 [4] of the same compound?
A: 16 µg/mL (≈ 23.4 µM)
